This note sets out measurements from ChEMBL document CHEMBL1129752, “Novel 3-Pyridyl ethers with subnanomolar affinity for central neuronal nicotinic acetylcholine receptors” (J Med Chem, 1996).

As a reminder, the EC50 is the concentration giving half of the maximal effect. By Ki is commonly meant the dissociation constant of the complex between target and ligand, obtained from inhibition or displacement. A lower Ki goes with a stronger hold on the target. As usually defined, the IC50 is the concentration needed to halve the response being measured. Read a low IC50 as greater potency in that assay.

Test [1] relates to IMR-32. As to the kind of experiment: Ability to stimulate Rb+ efflux from human IMR-32 cell preparations containing human alpha3-betaX receptors. The test is classed as functional, cell-based.
The subject of test [2] is IMR-32. As to the kind of experiment: Maximum efficacy relative to 100(uM) (S)-nicotine for cell preparations containing alpha3-betaX IMR32 cells. The format is functional, Homo sapiens.
Test [3] has as its system K177 cell line. Nature of the test: Ability to stimulate Rb+ efflux from human K177 cell preparations containing human alpha4-beta2 receptors. The test is classed as functional, cell-based.
The test system of test [4] is K177 cell line. Nature of the test: Maximum efficacy relative to 100(uM) (S)-nicotine for cell preparations containing alpha4-beta2 K177 cells. The format is functional, Homo sapiens.
Test [5] has as its target Neuronal acetylcholine receptor. As to the kind of experiment: Binding affinity against Nicotinic Acetylcholine Receptor was determined by measuring the displacement of [3H]cytisine from a preparation of whole rat brain. In a few lines:
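Displacement of the radioligand [3H]-(-)-cytisine from a whole rat brain preparation, which mainly labels the α4β2 receptor subtype. The procedure follows a previously published method.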
On the technique in general: In a radioligand displacement assay an active substance lowers the binding of a labelled ligand.

The test system of another test is IMR-32 (Homo sapiens). Nature of the test: Ability to stimulate Rb+ efflux from human IMR-32 cell preparations containing human alpha3-betaX receptors.

Consider `CN1CC[C@@H]1COc1cccnc1`, for which the 50% effective concentration (EC50) in the test on IMR-32 [1] was determined as 38000 nM; with K177 cell line [3] (Homo sapiens, K177) it was 35000 nM. Also, the Max with IMR-32 [2] came to 39%; with K177 cell line [4], 103%. The compound further had a Ki in test [5] of 3.5 nM.

For `c1cncc(OC[C@H]2CCCN2)c1`, the 50% effective concentration (EC50) was determined as 5800 nM in the test with IMR-32 [1] and 4300 nM in the test on K177 cell line [3] (Homo sapiens, K177). In addition, the Max is 100% in the test on IMR-32 [2] and 120% with K177 cell line [4]. Further, the affinity in test [5] corresponds to a Ki of 0.14 nM.

`CN1CCC[C@@H]1COc1cccnc1`: the figures for the IC50 with IMR-32 [1] and in the test with K177 cell line [3] were 54000 nM and 110000 nM, respectively. In addition, the Max is less than 20% in the test on IMR-32 [2] and less than 10% in the test with K177 cell line [4]. Also, affinity in test [5] was put at a Ki of 19.7 nM.

Take `c1cncc(OC[C@@H]2CCN2)c1`: the EC50 was determined as 700 nM in the test on IMR-32 [1] and 680 nM with K177 cell line [3] (Homo sapiens, K177). Besides, the Max was found to be 113% in the test on IMR-32 [2] and 163% with K177 cell line [4].

Take `CN1CC[C@H]1COc1cccnc1`: the EC50 in the test on IMR-32 [1] was determined as 30000 nM; in the test on K177 cell line [3] (Homo sapiens, K177), 3700 nM. For the same compound, the Max with IMR-32 [2] is 74%; in the test on K177 cell line [4] it was 116%. For the same compound, in test [5], the affinity corresponds to a Ki of 0.45 nM.

Take `Clc1ccc(C2CC3CCC2N3)cn1` (stereo not drawn) [EPIBATIDINE]: the EC50 in the test with IMR-32 [1] was found to be 7 nM; in the test with K177 cell line [3] (Homo sapiens, K177), 17 nM. For the same compound, the Max in the test on IMR-32 [2] and in the test on IMR-32 (Homo sapiens) was 156% each time.

With `c1cncc(OC[C@H]2CCN2)c1`, the half-maximal effective concentration (EC50) in the test on IMR-32 [1] amounted to 1100 nM; in the test on K177 cell line [3] (Homo sapiens, K177), 400 nM. Further, the Max in the test with IMR-32 [2] stood at 116%; in the test on K177 cell line [4], 159%.

`CN1CCC[C@H]1c1cccnc1` [NICOTINE]: the Max in the test with IMR-32 [2] and in the test with IMR-32 (Homo sapiens) was 100% throughout. The compound further came in with an EC50 in the test on K177 cell line [3] (Homo sapiens, K177) of 5000 nM.

On to `CN1CCC[C@H]1COc1cccnc1` (stereo in doubt; 2a), for which the Max in the test on IMR-32 [2] is 100%. This compound also had an EC50 in the test on K177 cell line [3] (k177) of 750 nM. This compound also displayed a Ki in test [5] of 0.15 nM.
